Measured values: article PMC7941583 (Cancer Reports, 2020)
The star is where a group is joined. Cbz = O=C(OCc1ccccc1)*; CH2F = FC*

Experiments:
RARα = target: T1, RARα (Homo sapiens, UniProt P10276); conditions: binding affinities of synthetic retinoids; cited from earlier work
T1 sequence (P10276 183-417 limits assumed): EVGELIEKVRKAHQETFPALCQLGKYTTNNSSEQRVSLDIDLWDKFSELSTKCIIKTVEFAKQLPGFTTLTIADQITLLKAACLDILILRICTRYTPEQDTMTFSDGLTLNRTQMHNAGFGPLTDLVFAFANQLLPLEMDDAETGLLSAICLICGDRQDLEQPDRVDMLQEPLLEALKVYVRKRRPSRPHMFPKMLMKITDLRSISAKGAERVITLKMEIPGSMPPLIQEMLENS

LNCaP cells [1] = assay: Cell cycle analysis; assay type: cell-based, human; conditions: 10^−6 M; for proportion of cells sub‐G0/G1: 48‐hour timepoint
Summary of the method: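 Serum-free adapted LNCaP cells treated with test compound over a time course to 48 h. Harvested cells stained with propidium iodide and analysed by flow cytometry. Phases were assigned by DNA content: 2n is G1, 4n is G2/M, and between 2n and 4n is S. Cells below 2n (sub-G1) were scored as apoptotic. Results are percentages of cells per phase.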

RARγ = target: T2, RARγ (Homo sapiens, UniProt P13631); conditions: binding affinities of synthetic retinoids; cited from earlier work
T2 sequence (P13631 185-419 limits assumed): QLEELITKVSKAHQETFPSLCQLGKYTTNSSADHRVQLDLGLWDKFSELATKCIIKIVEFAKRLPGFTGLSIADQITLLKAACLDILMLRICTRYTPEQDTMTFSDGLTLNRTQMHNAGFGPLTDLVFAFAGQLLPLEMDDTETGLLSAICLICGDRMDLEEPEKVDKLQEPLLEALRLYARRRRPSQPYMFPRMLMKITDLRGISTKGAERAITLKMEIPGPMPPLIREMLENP

DU145 cells [2] = assay: Colony forming efficiency, DU145; assay type: cell-based, human; conditions: DU145, Figure 4A
Summary of the method: (§1)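 Serum-free adapted cells were trypsinized (0.25% trypsin in PBS, 5 min, 37°C) into single-cell suspensions; suspensions under 90% trypan-blue-viable were discarded. 1000 cells per 65-mm dish were grown 21 days at 37°C, 5% CO2, in RPMI 1640 plus ITS+1 with test compound, refreshed every 5 days. Colonies were fixed in 1% formaldehyde and stained with methylene blue. CFE = colonies/cells inoculated × 100.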

LNCaP cells [3] = assay: TUNEL assay of apoptosis; assay type: cell-based, human; conditions: for proportion of apoptotic cells (TUNEL): 10^−6 M, 60 hours post‐treatment
Summary of the method: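 Serum-free adapted LNCaP cells (5 × 10^5 per 75 cm2 flask) were treated with 10−6 M test compound or vehicle over a time course. Z-VAD-FMK (50 μM) was added 1 h before compound where indicated. Adherent plus floating cells were cytospun and stained by TdT fluorescein in situ labelling. Positive cells were counted per 500 cells in five fields, on three slides per sample; results are % apoptotic cells.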

LNCaP cells [4] = assay: Colony forming efficiency, LNCaP; assay type: cell-based, human; conditions: Figure 4A
Summary of the method: as §1

PC‐3 cells [5] = assay: Colony forming efficiency, PC‐3; assay type: cell-based, human; conditions: PC‐3, Figure 4A
Summary of the method: as §1

RARβ = target: T3, RARβ (Homo sapiens, UniProt P10826); conditions: binding affinities of synthetic retinoids; cited from earlier work
T3 sequence (P10826 183-417 limits assumed): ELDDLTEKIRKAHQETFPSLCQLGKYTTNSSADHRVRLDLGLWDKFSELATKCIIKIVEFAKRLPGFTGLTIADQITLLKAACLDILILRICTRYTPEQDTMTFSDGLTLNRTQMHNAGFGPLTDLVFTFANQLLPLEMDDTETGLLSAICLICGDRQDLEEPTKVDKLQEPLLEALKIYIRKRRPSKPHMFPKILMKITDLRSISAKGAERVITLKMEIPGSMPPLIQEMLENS

LNCaP cells [6] = conditions: previous data; cited from earlier work
LNCaP cells [7] = assay: Cell growth; assay type: cell-based, human
LNCaP cells [8] = assay: Adipogenic differentiation; assay type: cell-based, human
LNCaP cells [9] = assay: Metabolic activity; assay type: cell-based, human; conditions: concentrations of 10^−6 M and above
Summary of the method: (§2)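 Serum-free adapted LNCaP, PC-3, DU145 or RWPE-1 cells were seeded at 400 cells/well in RPMI-1640 plus ITS+1. Test compound was added at seeding and again at day 2 by medium change. Viability was read at day 5 as intracellular ATP by luminescence (ViaLight HS). Results are % viable cells relative to vehicle control; at least three experiments in triplicate, mean ± SD.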

PC‐3 cells [10] = assay: Metabolic activity; assay type: cell-based, human; conditions: PC‐3, concentrations of 10^−6 M and above
Summary of the method: as §2

DU145 cells [11] = assay: Metabolic activity; assay type: cell-based, human; conditions: DU145, concentrations of 10^−6 M and above
Summary of the method: as §2

caspase‐9 = assay: Fluorometric caspase‐9 activity in LNCaP lysates; assay type: cell-based, human; conditions: 10^−6 M
Summary of the method: (§3)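 Serum-free adapted LNCaP cells were treated with 10−6 M test compound, with pan-caspase inhibitor and etoposide arms as indicated. Lysate was mixed with an equal volume of 20 mM HEPES pH 7.5, 10% glycerol, 2 mM DTT containing 50 μM substrate: DEVD-AFC (caspase-3), IETD-AFC (caspase-8) or LEHD-AFC (caspase-9). Background wells lacked lysate. Fluorescence was read at 400 nm excitation/508 nm emission, expressed as fold over control.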

LNCaP cells [12] = assay: Agarose gel electrophoresis of DNA; assay type: cell-based, human; conditions: time course
caspase‐3 = assay: Fluorometric caspase‐3 activity in LNCaP lysates; assay type: cell-based, human; conditions: 10^−6 M
Summary of the method: as §3

RWPE‐1 cells = assay: Metabolic activity; assay type: cell-based, human; conditions: non‐tumorigenic RWPE‐1 compared with PC cell lines
Summary of the method: as §2

caspase‐8 = assay: Fluorometric caspase‐8 activity in LNCaP lysates; assay type: cell-based, human; conditions: 10^−6 M
Summary of the method: as §3

PC‐3 cells [13] = assay: Cell growth; assay type: cell-based, human
DU145 cells [14] = assay: Cell growth; assay type: cell-based, human

Compound	ED50 RARα (RARα) [nM]	ED50 RARγ (RARγ)	colony forming efficiency (CFE), antagonists (DU145 cells [2])	proportion of apoptotic cells (TUNEL) (LNCaP cells [3])	colony forming efficiency (CFE), antagonists (LNCaP cells [4])	colony forming efficiency (CFE), antagonists (PC‐3 cells [5])	ED50 RARβ (RARβ) [nM]	also measured
CCc1ccc(C2=CC(C)(C)Sc3ccc(C#Cc4ccc(C(=O)O)cc4)cc32)cc1 [AGN194310, 4‐[[4‐(4‐Ethylphenyl)‐2,2‐dimethyl‐(2H)‐thiochromen‐6‐yl]‐ethynyl]‐benzoic acid]	4.3	2 nM	diminished the CFE	35%	diminished the CFE	diminished the CFE	5	proportion of cells in G1 phase (LNCaP cells [1]): gradually increased; proportion of cells in S‐phase (LNCaP cells [1]): fall; proportion of cells sub‐G0/G1 (LNCaP cells [1]): ~60%; colony formation (LNCaP cells [6]): inhibited colony formation
CC1(C)CCC(C)(C)c2c1cc(C(=O)Nc1cc(F)c(C(=O)O)c(F)c1)c(O)c2Cl [AGN195183, 4‐(4‐Chloro‐3‐hydroxy‐5,5,8,8‐tetramethyl‐5,6,7,8‐tetrahydronaphthalene‐2‐carboxamido)‐2,6‐difluorobenzoic acid]	20.1	>5000 nM					>5000	
CCOc1c(Br)cc(C(=O)Nc2ccc(C(=O)O)cc2)cc1C(=O)c1ccc(C)cc1 [AGN196996, 4‐(3‐Bromo‐4‐ethoxy‐5‐(4‐methylbenzoyl)benzamido)benzoic acid]	3.9	>10 000 nM	neither ATRA, nor the RARα‐selective antagonist AGN196996 (Figure 1, S1C, S1F and Table 1) proved as effective AGN205728 or AGN194310	little evidence of induction of apoptosis	neither ATRA, nor the RARα‐selective antagonist AGN196996 (Figure 1, S1C, S1F and Table 1) proved as effective AGN205728 or AGN194310	neither ATRA, nor the RARα‐selective antagonist AGN196996 (Figure 1, S1C, S1F and Table 1) proved as effective AGN205728 or AGN194310	4036	effect of co‐treatment on AGN195183‐mediated growth inhibition (LNCaP cells [7]; 4 days, AGN196996 10^−8 M with AGN195183 10^−8 M): abolished AGN195183‐mediated growth inhibition; effect of co‐treatment with ATRA on proliferation (LNCaP cells [7]; 4 days, AGN196996 10^−8 M with ATRA 10^−8 M): promoted proliferation of LNCaP cells
CC1(C)CCC(C)(C)c2cc(/C(=N\O)c3cc4cc(C(=O)O)ccc4[nH]3)ccc21 [AGN205327, 2‐[(E)‐N‐Hydroxy‐C‐(5,5,8,8‐tetramethyl‐6,7‐dihydronaphthalen‐2‐yl)carbonimidoyl]‐1H‐indole‐5‐carboxylic acid]	3766.0	32 nM					734	effect on ciglitazone‐induced adipogenesis (LNCaP cells [8]; AGN205327 added later than 48 hours post‐induction): failed to have any effect; inhibition of ciglitazone‐induced adipogenic differentiation (LNCaP cells [8]; ciglitazone (10^−7 M), AGN205327 10^−7 M given between 48 hours pre‐ and post‐addition of ciglitazone): ≤ 70%
Cc1ccc(C2=CCC(C)(C)c3cc(C(/C=C/c4ccc(C(=O)O)cc4)=N/O)ccc32)cc1 [AGN205728, 4‐[(E,3E)‐3‐[8,8‐Dimethyl‐5‐(4‐methylphenyl)‐7H‐naphthalen‐2‐yl]‐3‐hydroxyiminoprop‐1‐enyl]benzoic acid]	2400.0	3 nM	diminished the CFE	40%	diminished the CFE	diminished the CFE	4248	proportion of cells in G1 phase (LNCaP cells [1]): gradually increased; proportion of cells in S‐phase (LNCaP cells [1]): fall; proportion of cells sub‐G0/G1 (LNCaP cells [1]): ~40%; metabolic activity (LNCaP cells [9]): abolishing metabolic activity; metabolic activity (PC‐3 cells [10]): abolishing metabolic activity; metabolic activity (DU145 cells [11]): abolishing metabolic activity; activation of caspase‐9 (caspase‐9): failed to activate; DNA fragmentation pattern (LNCaP cells [12]): discrete laddering pattern that is typical of cells undergoing apoptosis; activation of caspase‐3 (caspase‐3): failed to activate; response of metabolic activity (RWPE‐1 cells): significantly diminished response; activation of caspase‐8 (caspase‐8): failed to activate
CC1=C(/C=C/C(C)=C/C=C/C(C)=C/C(=O)O)C(C)(C)CCC1 [ATRA, All‐trans‐retinoic acid]								effect on cell growth (LNCaP cells [7]; 10^−8 M and above): progressively diminished cell growth; increase in cell numbers (LNCaP cells [7]; 5 days, 10^−11‐10^−9 M): up to 1.5 fold; effect on cell growth (PC‐3 cells [13]; PC‐3, 10^−8 M and above): progressively diminished cell growth; increase in cell numbers (PC‐3 cells [13]; PC‐3, 5 days, 10^−11‐10^−9 M): up to 1.5 fold; effect on cell growth (DU145 cells [14]; DU145, 10^−8 M and above): progressively diminished cell growth; increase in cell numbers (DU145 cells [14]; DU145, 5 days, 10^−11‐10^−9 M): up to 1.5 fold
O=C(Nc1ccccc1)c1cc([N+](=O)[O-])ccc1Cl [GW9662]								inhibition of accumulation of lipid droplets (LNCaP cells [8]; differentiation medium, day 14, AGN205327 10^−7 M, GW9662 10^−5 M): of a similar order
Cbz-Val-Ala-Asp-CH2F [reference compound]								effect of pre‐treatment on AGN205728‐induced apoptosis (TUNEL) (LNCaP cells [3]; Z‐VAD‐FMK 5 × 10^−5 M, AGN205728 10^−6 M): failed to diminish induction of apoptosis by AGN205728
